Results taken from ChEMBL document CHEMBL1649314, “Experimental murine scedosporiosis: histopathology and azole treatment” (2010).
Converted amounts (≈) assume the structure as drawn. The source made the active and inactive calls. No cut-off for these calls is given here.

How the values were obtained:
[1] = system: Scedosporium boydii; assay: Antifungal activity against Scedosporium boydii FMR 8627 infected in immunosuppressed OF1 mouse assessed as prolonged survival of mouse at 40 mg/kg, po BID administered 24 hrs postinfection for 10 days measured after 20 days; format: functional, organism-based; design: dose 40 mg/kg
[2] = system: Scedosporium boydii; assay: Antifungal activity against Scedosporium boydii FMR 6694 infected in immunosuppressed OF1 mouse assessed as reduction in kidney fungal burden at 40 mg/kg, po BID administered 24 hrs postinfection for 10 days measured after 20 days; format: functional, organism-based; design: dose 40 mg/kg
[3] = system: Scedosporium apiospermum; assay: Antifungal activity against Scedosporium apiospermum IHEM 14464 by broth dilution method; format: functional
[4] = system: Scedosporium apiospermum; assay: Antifungal activity against Scedosporium apiospermum IHEM 14464 infected in immunosuppressed OF1 mouse assessed as prolonged survival of mouse at 40 mg/kg, po BID administered 24 hrs postinfection for 10 days measured after 20 days; format: functional, organism-based; design: dose 40 mg/kg
[5] = Antifungal activity against Scedosporium aurantiacum CBS 116910 by broth dilution method; format: functional
[6] = Antifungal activity against Scedosporium aurantiacum IHEM 15458 by broth dilution method; format: functional
[7] = system: Scedosporium aurantiacum; assay: Antifungal activity against Scedosporium aurantiacum IHEM 15458 infected in immunosuppressed OF1 mouse assessed as reduction in kidney fungal burden at 20 mg/kg, po BID administered 24 hrs postinfection for 10 days measured after 20 days; format: functional, organism-based; design: dose 20 mg/kg
[8] = system: Scedosporium apiospermum; assay: Antifungal activity against Scedosporium apiospermum CBS 117407 infected in immunosuppressed OF1 mouse assessed as reduction in brain fungal burden at 20 mg/kg, po BID administered 24 hrs postinfection for 10 days measured after 20 days; format: functional, organism-based; design: dose 20 mg/kg
[9] = system: Scedosporium aurantiacum; assay: Antifungal activity against Scedosporium aurantiacum IHEM 15458 infected in immunosuppressed OF1 mouse assessed as reduction in kidney fungal burden at 40 mg/kg, po BID administered 24 hrs postinfection for 10 days measured after 20 days; format: functional, organism-based; design: dose 40 mg/kg
[10] = system: Scedosporium apiospermum; assay: Antifungal activity against Scedosporium apiospermum CBS 117407 infected in immunosuppressed OF1 mouse assessed as prolonged survival of mouse at 20 mg/kg, po BID administered 24 hrs postinfection for 10 days measured after 20 days; format: functional, organism-based; design: dose 20 mg/kg
Summary of the method: (§1)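 Male OF1 mice, groups of 10, immunosuppressed 1 day before infection with cyclophosphamide 200 mg/kg i.p. plus 5-fluorouracil 150 mg/kg i.v. Infected i.v. via tail vein with 1 × 10^4 CFU in 0.2 ml saline. Oral treatment began 24 h post-challenge for 10 days. Mice checked daily for 20 days. Survival by Kaplan-Meier, compared by log rank test.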

[11] = system: Scedosporium apiospermum; assay: Antifungal activity against Scedosporium apiospermum IHEM 14464 infected in immunosuppressed OF1 mouse assessed as reduction in kidney fungal burden at 20 mg/kg, po BID administered 24 hrs postinfection for 10 days measured after 20 days; format: functional, organism-based; design: dose 20 mg/kg
[12] = system: Scedosporium boydii; assay: Antifungal activity against Scedosporium boydii FMR 8627 infected in immunosuppressed OF1 mouse assessed as reduction in brain fungal burden at 20 mg/kg, po BID administered 24 hrs postinfection for 10 days measured after 20 days; format: functional, organism-based; design: dose 20 mg/kg
[13] = system: Scedosporium apiospermum; assay: Antifungal activity against Scedosporium apiospermum IHEM 14464 infected in immunosuppressed OF1 mouse assessed as prolonged survival of mouse at 20 mg/kg, po BID administered 24 hrs postinfection for 10 days measured after 20 days; format: functional, organism-based; design: dose 20 mg/kg; summary of the method: as §1
[14] = system: Scedosporium apiospermum; assay: Antifungal activity against Scedosporium apiospermum IHEM 14464 infected in immunosuppressed OF1 mouse assessed as reduction in brain fungal burden at 20 mg/kg, po BID administered 24 hrs postinfection for 10 days measured after 20 days; format: functional, organism-based; design: dose 20 mg/kg
[15] = system: Scedosporium apiospermum; assay: Antifungal activity against Scedosporium apiospermum CBS 117407 infected in immunosuppressed OF1 mouse assessed as reduction in kidney fungal burden at 40 mg/kg, po BID administered 24 hrs postinfection for 10 days measured after 20 days; format: functional, organism-based; design: dose 40 mg/kg
[16] = Antifungal activity against Scedosporium aurantiacum CBS 116910 infected in immunosuppressed OF1 mouse assessed as prolonged survival of mouse at 20 mg/kg, po BID administered 24 hrs postinfection for 10 days measured after 20 days; format: functional, organism-based; design: dose 20 mg/kg; summary of the method: as §1
[17] = system: Scedosporium aurantiacum; assay: Antifungal activity against Scedosporium aurantiacum CBS 116910 infected in immunosuppressed OF1 mouse assessed as reduction in kidney fungal burden at 20 mg/kg, po BID administered 24 hrs postinfection for 10 days measured after 20 days; format: functional, organism-based; design: dose 20 mg/kg
[18] = system: Scedosporium aurantiacum; assay: Antifungal activity against Scedosporium aurantiacum CBS 116910 infected in immunosuppressed OF1 mouse assessed as reduction in kidney fungal burden at 40 mg/kg, po BID administered 24 hrs postinfection for 10 days measured after 20 days; format: functional, organism-based; design: dose 40 mg/kg
[19] = Antifungal activity against Scedosporium aurantiacum IHEM 15458 infected in immunosuppressed OF1 mouse assessed as prolonged survival of mouse at 20 mg/kg, po BID administered 24 hrs postinfection for 10 days measured after 20 days; format: functional, organism-based; design: dose 20 mg/kg; summary of the method: as §1
[20] = system: Scedosporium boydii; assay: Antifungal activity against Scedosporium boydii FMR 8627 infected in immunosuppressed OF1 mouse assessed as reduction in kidney fungal burden at 20 mg/kg, po BID administered 24 hrs postinfection for 10 days measured after 20 days; format: functional, organism-based; design: dose 20 mg/kg
[21] = system: Scedosporium apiospermum; assay: Antifungal activity against Scedosporium apiospermum IHEM 14464 infected in immunosuppressed OF1 mouse assessed as reduction in kidney fungal burden at 40 mg/kg, po BID administered 24 hrs postinfection for 10 days measured after 20 days; format: functional, organism-based; design: dose 40 mg/kg
[22] = system: Scedosporium boydii; assay: Antifungal activity against Scedosporium boydii FMR 8627 infected in immunosuppressed OF1 mouse assessed as reduction in kidney fungal burden at 40 mg/kg, po BID administered 24 hrs postinfection for 10 days measured after 20 days; format: functional, organism-based; design: dose 40 mg/kg
[23] = system: Scedosporium aurantiacum; assay: Antifungal activity against Scedosporium aurantiacum IHEM 15458 infected in immunosuppressed OF1 mouse assessed as reduction in brain fungal burden at 20 mg/kg, po BID administered 24 hrs postinfection for 10 days measured after 20 days; format: functional, organism-based; design: dose 20 mg/kg
[24] = system: Scedosporium boydii; assay: Antifungal activity against Scedosporium boydii FMR 8627 infected in immunosuppressed OF1 mouse assessed as prolonged survival of mouse at 20 mg/kg, po BID administered 24 hrs postinfection for 10 days measured after 20 days; format: functional, organism-based; design: dose 20 mg/kg
Summary of the method: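 Male OF1 mice were immunosuppressed 1 day before infection with cyclophosphamide 200 mg/kg i.p. plus 5-fluorouracil 150 mg/kg i.v. They were infected i.v. via a lateral tail vein with 1 × 10^4 CFU/mouse in 0.2 ml saline. Oral dosing was 10 or 20 mg/kg twice daily, or 20 or 40 mg/kg once daily (those mice and controls drank grapefruit juice from day −3). Dosing ran 24 h post-challenge for 10 days; 10 mice/group; observed daily to day 20; Kaplan-Meier with log rank test.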

[25] = system: Scedosporium boydii; assay: Antifungal activity against Scedosporium boydii FMR 6694 infected in immunosuppressed OF1 mouse assessed as reduction in kidney fungal burden at 20 mg/kg, po BID administered 24 hrs postinfection for 10 days measured after 20 days; format: functional, organism-based; design: dose 20 mg/kg
[26] = system: Scedosporium apiospermum; assay: Antifungal activity against Scedosporium apiospermum CBS 117407 infected in immunosuppressed OF1 mouse assessed as prolonged survival of mouse at 40 mg/kg, po BID administered 24 hrs postinfection for 10 days measured after 20 days; format: functional, organism-based; design: dose 40 mg/kg
[27] = system: Scedosporium apiospermum; assay: Antifungal activity against Scedosporium apiospermum CBS 117407 infected in immunosuppressed OF1 mouse assessed as reduction in kidney fungal burden at 20 mg/kg, po BID administered 24 hrs postinfection for 10 days measured after 20 days; format: functional, organism-based; design: dose 20 mg/kg
[28] = system: Scedosporium aurantiacum; assay: Antifungal activity against Scedosporium aurantiacum CBS 116910 infected in immunosuppressed OF1 mouse assessed as reduction in brain fungal burden at 20 mg/kg, po BID administered 24 hrs postinfection for 10 days measured after 20 days; format: functional, organism-based; design: dose 20 mg/kg
[29] = system: Scedosporium boydii; assay: Antifungal activity against Scedosporium boydii FMR 6694 infected in immunosuppressed OF1 mouse assessed as prolonged survival of mouse at 40 mg/kg, po BID administered 24 hrs postinfection for 10 days measured after 20 days; format: functional, organism-based; design: dose 40 mg/kg
[30] = system: Scedosporium apiospermum; assay: Antifungal activity against Scedosporium apiospermum CBS 117407 by broth dilution method; format: functional
[31] = Antifungal activity against Scedosporium aurantiacum CBS 116910 infected in immunosuppressed OF1 mouse assessed as prolonged survival of mouse at 40 mg/kg, po BID administered 24 hrs postinfection for 10 days measured after 20 days; format: functional, organism-based; design: dose 40 mg/kg
[32] = system: Scedosporium boydii; assay: Antifungal activity against Scedosporium boydii FMR 8627 by broth dilution method; format: functional
[33] = system: Scedosporium boydii; assay: Antifungal activity against Scedosporium boydii FMR 6694 infected in immunosuppressed OF1 mouse assessed as reduction in brain fungal burden at 20 mg/kg, po BID administered 24 hrs postinfection for 10 days measured after 20 days; format: functional, organism-based; design: dose 20 mg/kg
[34] = system: Scedosporium boydii; assay: Antifungal activity against Scedosporium boydii FMR 6694 by broth dilution method; format: functional
[35] = system: Scedosporium boydii; assay: Antifungal activity against Scedosporium boydii FMR 6694 infected in immunosuppressed OF1 mouse assessed as prolonged survival of mouse at 20 mg/kg, po BID administered 24 hrs postinfection for 10 days measured after 20 days; format: functional, organism-based; design: dose 20 mg/kg; summary of the method: as §1
[36] = Antifungal activity against Scedosporium aurantiacum IHEM 15458 infected in immunosuppressed OF1 mouse assessed as prolonged survival of mouse at 40 mg/kg, po BID administered 24 hrs postinfection for 10 days measured after 20 days; format: functional, organism-based; design: dose 40 mg/kg

C[C@@H](c1ncncc1F)[C@](O)(Cn1cncn1)c1ccc(F)cc1F [VORICONAZOLE]
Activity [1]: Active | Activity [2]: inactive | MIC [3]: 0.25 µg/mL (≈ 0.716 µM) | Activity [4]: Active | MIC [5]: 32 µg/mL (≈ 91.6 µM) | MIC [6]: 1 µg/mL (≈ 2.86 µM) | Activity [7]: Active | Activity [8]: Active | Activity [9]: Active | Activity [10]: Active | Activity [11]: Active | Activity [12]: Active | Activity [13]: Active | Activity [14]: Active | Activity [15]: Active | Activity [16]: Active | Activity [17]: Active | Activity [18]: Active | Activity [19]: Active | Activity [20]: Active | Activity [21]: Active | Activity [22]: Active | Activity [23]: Active | Activity [24]: Active | Activity [25]: inactive | Activity [26]: Active | Activity [27]: Active | Activity [28]: Active | Activity [29]: Active | MIC [30]: 0.5 µg/mL (≈ 1.43 µM) | Activity [31]: Active | MIC [32]: 0.5 µg/mL (≈ 1.43 µM) | Activity [33]: inactive | MIC [34]: 1 µg/mL (≈ 2.86 µM) | Activity [35]: Active | Activity [36]: Active
